In assay [1] the target is T1, lipopolysaccharide-responsive beige-like anchor protein (LRBA) (Homo sapiens, UniProt P50851). The assay can be described thus: ITC with purified LRBA PH domain. It is filed as binding.
Target sequence in this assay (P50851 2073-2489 limits assumed): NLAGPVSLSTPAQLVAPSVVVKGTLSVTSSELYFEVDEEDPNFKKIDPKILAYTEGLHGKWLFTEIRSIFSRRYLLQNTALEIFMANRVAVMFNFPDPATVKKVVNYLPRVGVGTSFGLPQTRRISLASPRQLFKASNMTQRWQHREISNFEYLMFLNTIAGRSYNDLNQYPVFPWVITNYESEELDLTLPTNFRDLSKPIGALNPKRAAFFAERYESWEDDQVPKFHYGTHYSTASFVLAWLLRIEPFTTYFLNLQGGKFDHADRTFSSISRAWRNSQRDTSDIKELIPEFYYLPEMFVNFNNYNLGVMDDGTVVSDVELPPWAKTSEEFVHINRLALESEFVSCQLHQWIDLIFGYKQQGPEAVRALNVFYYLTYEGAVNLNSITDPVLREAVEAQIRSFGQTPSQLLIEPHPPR
Assay [2] has as its target T1, lipopolysaccharide-responsive beige-like anchor protein (LRBA). Kind of assay: Nluc complementation with purified LRBA PH. Format: cell-based. In a few lines:
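HEK293T cells were transfected with three plasmids and treated with test compound in DMEM assay medium at 250.00, 100.00, 33.30, 10.00, 3.33, 1.00, 0.33, 0.10, 0.03 and 0.01 μM. Inhibition of the CTLA4–LRBA interaction was read as the Nluc/Firefly luciferase ratio by dual-luciferase assay. In the cell-free format, Flag-purified Sm-LRBA PH was preincubated with compound for 2 h at 25 °C. Myc-purified CTLA4 CT-Lg was then added for 18 h at 25 °C.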
Target sequence in this assay (P50851 2073-2489): as the sequence (P50851 2073-2489 limits assumed) above
Target sequence in this assay (P16410 36-223, further chain): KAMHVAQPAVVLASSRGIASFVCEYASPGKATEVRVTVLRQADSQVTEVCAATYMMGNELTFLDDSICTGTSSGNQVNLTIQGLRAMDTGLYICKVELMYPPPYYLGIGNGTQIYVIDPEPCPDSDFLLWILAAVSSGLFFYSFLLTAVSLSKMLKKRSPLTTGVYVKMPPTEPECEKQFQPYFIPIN

These results are taken from PMC12815959 (Nature Communications, 2025).

In assay [1], `c1ccc2ncc(-c3ccnc(N4CCNCC4)n3)cc2c1` [LC427, 3-(2-(piperazin-1-yl)pyrimidin-4-yl) quinoline] returned a Kd of 19.6 µM.
Compound `NCC1CCN(c2nccc(-c3ccc4ccccc4c3)n2)CC1` [WAY-262611] registered an IC50 in assay [2] of 0.34 µM.

The Kd is the concentration at which binding is half-saturated. The IC50 is the point on the concentration scale where inhibition reaches its midpoint. A lower IC50 goes with greater potency in that assay.
